# Results reported in PubChem BioAssay.
# The source made the active and inactive calls.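 The calls were made as follows, unless noted: active = viability at or below 10% of carrier control in both of two separate runs; inconclusive = viability at or below 10% in only one of the two runs; inactive = the rest.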
# How the values were obtained:
# [1] = reducers of endogenous Her2 protein level, primary screen, SKBR3 breast tumor cells, AlphaScreen, ATP viability (AID 461;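 active = Her2 level under about 52% in both replicate screens, with viability over 70% of control, limit read from the data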;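 as to Her2 level: lower value means less Her2 protein in the cells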;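 as to viability: percent of carrier control wells set as 100% viability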); settings: 18-24 h, measured here: SKBR3 viability, ATP luminescence, at 10 µM
# [2] = target: Receptor tyrosine-protein kinase erbB-2 (Homo sapiens) (UniProt P04626); experiment: as above; settings: 18-24 h, at 10 µM, stronger effect = lower value
# [3] = SK-BR-3 cell growth inhibitors, pilot screen, 24 h, human (AID 572); settings: SK-BR-3 viability, CellTiter-Glo luminescence, at 10 µM, stronger effect = lower value;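 also: compound exposure lasted between 18 and 24 h rather than exactly 24 h; 100% = carrier-treated control wells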
# [4] = HUVEC growth inhibition – cell-based, human, primary screen (AID 575;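 active = viability at or below 30% in both replicate assays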;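 also: 100% = median of untreated cell wells with 0.1% DMSO on each plate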); settings: HUVEC proliferation, CellTiter-Glo luminescence, 72 h; at 10 µM; stronger effect = lower value
# Outline: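 System – primary HUVEC, no more than 12 passages · Medium – Low-serum (2% FBS) EBM, supplemented · Times – 72 h exposure, 37 °C, 5% CO2, 30 min RT equilibration · Measured by – luminescent ATP assay · Read-out – % viability relative to median vehicle-well signal on each plate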
# [5] = growth inhibitors of H69AR lung tumor, primary screen, human, duplicate replicates (AID 580;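 active = viability at or under a set limit in both replicates, limit being median viability minus 3 SD, cut at about 48% in these data, passing the limit was not always enough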;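 also: 100% = mean luminescence of untreated wells and 0% = no signal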); settings: H69AR lung tumor cells viability, ATP luminescence, 72 h; at 10 µM; stronger effect = lower value
# [6] = reversal of MRP1-mediated doxorubicin resistance, pilot screen, H69AR cells, doxorubicin co-treatment (AID 601;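 active = viability loss from added drug above about 55%, and viability with drug at most 40%, in both replicates, limit read from the data, passing the limit was not always enough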); settings: CellTiter-Glo, 72 h, at 10 µM; for differential viability (reversal): stronger effect = higher value
# [7] = 384-well plate pilot, post-Golgi transport modulator project, inhibition of yeast transport mutant growth (AID 636; in the data active = inhibition above about 31%); settings: absorbance 615 nm, about 18 h, stronger effect = higher value
# [8] = growth suppression of yeast trafficking mutant, preliminary HTS, modulators of trafficking downstream of Golgi apparatus project, 1536-format plate, OD 615 nm (AID 637; in the data active = inhibition above about 30%); settings: yeast transport mutant growth, absorbance 615 nm, 18 h; stronger effect = higher value
# [9] = H69AR cells + 2 uM doxorubicin, measured here: viability with 2 uM doxorubicin, stronger effect = lower value
# [10] = H69AR cells, compound alone cytotoxicity
# Chain of Receptor tyrosine-protein kinase erbB-2 (Homo sapiens) (P04626 whole entry, looked up): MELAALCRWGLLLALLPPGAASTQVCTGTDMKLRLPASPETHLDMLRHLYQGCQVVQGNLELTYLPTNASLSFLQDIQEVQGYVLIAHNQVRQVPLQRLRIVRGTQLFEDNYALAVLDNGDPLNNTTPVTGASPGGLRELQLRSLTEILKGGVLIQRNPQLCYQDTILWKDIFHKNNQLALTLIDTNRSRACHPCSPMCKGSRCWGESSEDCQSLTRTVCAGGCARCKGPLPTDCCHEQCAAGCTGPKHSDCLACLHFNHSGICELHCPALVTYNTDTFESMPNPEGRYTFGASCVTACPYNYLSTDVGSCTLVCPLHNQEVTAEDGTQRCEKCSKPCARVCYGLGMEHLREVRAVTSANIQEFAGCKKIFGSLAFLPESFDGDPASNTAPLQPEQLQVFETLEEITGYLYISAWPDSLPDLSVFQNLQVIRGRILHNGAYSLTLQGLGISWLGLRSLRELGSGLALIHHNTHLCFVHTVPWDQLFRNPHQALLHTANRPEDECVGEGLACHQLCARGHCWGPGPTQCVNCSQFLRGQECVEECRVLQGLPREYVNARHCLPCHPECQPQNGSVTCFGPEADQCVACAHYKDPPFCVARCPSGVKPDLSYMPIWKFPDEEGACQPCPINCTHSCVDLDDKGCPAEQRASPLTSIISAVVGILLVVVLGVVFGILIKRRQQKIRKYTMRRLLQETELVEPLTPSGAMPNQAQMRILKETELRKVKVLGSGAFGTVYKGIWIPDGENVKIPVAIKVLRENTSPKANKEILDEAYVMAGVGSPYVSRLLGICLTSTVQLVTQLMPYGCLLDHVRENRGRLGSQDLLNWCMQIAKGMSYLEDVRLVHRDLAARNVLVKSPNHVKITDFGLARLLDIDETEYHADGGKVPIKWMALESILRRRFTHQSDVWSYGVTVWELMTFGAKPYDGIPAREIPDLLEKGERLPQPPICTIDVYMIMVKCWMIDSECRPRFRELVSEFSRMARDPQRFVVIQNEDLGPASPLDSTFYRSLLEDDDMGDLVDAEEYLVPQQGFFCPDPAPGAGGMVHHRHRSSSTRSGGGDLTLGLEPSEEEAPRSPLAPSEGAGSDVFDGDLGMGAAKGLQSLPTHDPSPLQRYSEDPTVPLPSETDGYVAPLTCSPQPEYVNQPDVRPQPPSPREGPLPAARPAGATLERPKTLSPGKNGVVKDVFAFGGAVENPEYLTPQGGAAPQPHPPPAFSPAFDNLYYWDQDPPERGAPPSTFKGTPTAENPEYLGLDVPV
SMILES,viability [1] [%],Her2 level [2],viability [3],viability [4],viability [5],differential viability (reversal) ([6]; H69AR cells + 2 uM doxorubicin),"viability [6, 9] [%]","viability [6, 10] [%]",inhibition [7],inhibition [8]
CC(n1cnnn1)C12CC3CC(CC(C3)C1)C2 (stereo not given),88.5,96% (inactive),88.5% (inactive),93.4% (inactive),96% (inactive),11.3% (inactive),84.7,96,-1.2% (inactive),1.97% (inactive)
CN(C)S(=O)(=O)c1ccc2c(c1)C(CC(=O)O)OC2=O (stereo not given),94,96.5% (inactive),94% (inactive),111% (inactive),96.1% (inactive),-0.855% (inactive),96.9,96.1,-1.6% (inactive),17.1% (inactive)
Cc1ncc(CO)c2c1OC(C)(C)OC2,95.5,104% (inactive),95.5% (inactive),92.8% (inactive),93.5% (inactive),4.48% (inactive),89,93.5,-5.79% (inactive),-0.91% (inactive)
CCOC(=O)N1CCN(c2cc3nccnc3cc2F)CC1,114,92% (inactive),114% (inactive),84.5% (inactive),99.3% (inactive),5.61% (inactive),93.7,99.3,-7.03% (inactive),-4.17% (inactive)
c1cncc(-c2nnc3n2N=C(c2cccs2)CS3)c1,90.5,73.5% (inactive),90.5% (inactive),78.2% (inactive),92.5% (inactive),4.06% (inactive),88.5,92.5,-4.34% (inactive),-0.83% (inactive)
COc1cc2c(cc1OC)-c1cc(Nc3ccc4c(c3)OCCO4)nc(=O)n1CC2,91.5,82.5% (inactive),91.5% (inactive),63.2% (inactive),71.2% (inactive),-6.86% (inactive),78.1,71.2,-0.91% (inactive),-4.17% (inactive)
COCCNc1nc(C(C)(C)C)nc2c1nnn2Cc1ccccc1Cl,87,86.5% (inactive),87% (inactive),119% (inactive),96.1% (inactive),1.67% (inactive),94.4,96.1,-0.66% (inactive),-3.33% (inactive)
O=C(CN(Cc1ccco1)C(=O)CNS(=O)(=O)c1ccc(F)cc1)NCCc1ccccc1,78,91.5% (inactive),78% (inactive),85.8% (inactive),91.9% (inactive),0.9% (inactive),91,91.9,-6.35% (inactive),-2.79% (inactive)
CS(=O)(=O)N1CCCC(C(=O)NCc2ccccc2Cl)C1 (stereo not given),99,89% (inactive),99% (inactive),107% (inactive),86.5% (inactive),-4.79% (inactive),91.3,86.5,-1.3% (inactive),-0.95% (inactive)
CN(C)S(=O)(=O)c1ccc(/C(O)=C2/C(=O)C(=O)N(CCN3CCCCC3)C2c2cccnc2)cc1 (stereo not given),87,166% (inactive),87% (inactive),92.1% (inactive),87.3% (inactive),-3.39% (inactive),90.7,87.3,6.54% (inactive),11.3% (inactive)
COc1ccc(C(=O)NCc2nnc(SCC(=O)Nc3cc(C)cc(C)c3)o2)cc1OC,89.5,102% (inactive),89.5% (inactive),99.6% (inactive),89.3% (inactive),7.32% (inactive),82,89.3,0.13% (inactive),1.33% (inactive)
O=C1N=C(N2CCOCC2)CS1,108,110% (inactive),108% (inactive),103% (inactive),104% (inactive),5.3% (inactive),98.3,104,-4.27% (inactive),-1.45% (inactive)
COc1ccc(NC(=O)CSc2nnc(-c3ccccc3C)n2C)cc1,96.5,108% (inactive),96.5% (inactive),113% (inactive),100% (inactive),13.8% (inactive),86.4,100,-4.55% (inactive),-5.17% (inactive)
COc1ccc(CNc2nc(NCc3ccc(OC)cc3)n(S(C)(=O)=O)n2)cc1,104,114% (inactive),104% (inactive),92.6% (inactive),110% (inactive),8.61% (inactive),101,110,0% (inactive),0.82% (inactive)
CC(C)(C)n1ncc2c(=O)n(CC(=O)NCc3ccco3)cnc21,91.5,94% (inactive),91.5% (inactive),111% (inactive),68.5% (inactive),-12.3% (inactive),80.8,68.5,-1.45% (inactive),-10.5% (inactive)
